An excerpt weighted towards active compounds, which were near 2.3% of everything screened.
STAT1 inh: inhibitors of IFN-gamma induced STAT1 signaling. NIH 3T3 STAT1-luciferase reporter, luminescence. AID 920. actives 0.35% (n = 200,000). inhibition, % at 5.5 µM;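 active = inhibition above a set limit, the mean inhibition across all tested compounds plus 3 SD, cut at about 34% in these data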;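 also: 0% = IFN-gamma with DMSO and 100% = IFN-gamma with 300 µM nifuroxazide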
STAT3 inh-1: STAT3 signaling inhibition; inhibition, % at 5.5 µM; actives 0.89% (n = 190,000); U3A cells, IL-6 STAT3-luciferase reporter, luminescence; host cell line lacks STAT1;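 active = inhibition above the mean inhibition across all screened compounds plus 3 SD, cut at about 44% in these data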;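 also: 0% = DMSO only wells and 100% = 100 µM nifuroxazide control wells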
HSP90 refold inh: inhibitors of HSP90 luciferase refolding in rabbit reticulocyte lysate. luciferase refolding luminescence, 3 h. inhibition, % at 5.6 µM. actives 0.91% (n = 290,000);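 active = inhibition above the screen-wide mean plus 3 SD, computed separately per campaign, cut at about 16% in these data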;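 also: 0% = DMSO wells and 100% = 60 µM geldanamycin wells; inhibitors lower the luminescence because luciferase stays unfolded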
PPC-1+TRAIL kill: kills PPC-1 cancer cells in the presence of TRAIL. AID 1443. actives 0.41% (n = 220,000). PPC-1 cells + TRAIL, ATPLite viability luminescence. cell killing (% activity), % at 4 µM or 5 µM;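 active = cell killing above 50% in the first pass at 4 µM, then a duplicate retest at 5 µM averaging 50% or more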;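 also: plate controls were cells with TRAIL plus DMSO for no effect and medium-only wells lacking cells for full effect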
STAT3 activator: activators of IL-6 induced STAT3 signaling | actives 0.91% (n = 190,000) | U3A cells, IL-6 STAT3-luciferase reporter, luminescence; 100% = signal with IL-6 EC80 alone | activation (% of control), % at 5.6 µM;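 active = activation above the screen-wide mean of compound activation plus 3 SD, cut at about 130% in these data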;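 also: 0% = background luminescence of wells with medium and substrate only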
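Assay system – human STAT1-deficient U3A cells with stable STAT3-luciferase reporter · Also added – IL-6 (33 ng/mL) · Schedule – compound 1 h, then IL-6 6 h at 37 °C · Technique – reporter luminescence signal · Evaluation – % activation versus median of IL-6-stimulated wells · Benchmarks – IL-6-only wells as 100% reference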
TRAIL sens C8: caspase-8 TRAIL sensitization. AID 624354. NB7+C8 cells + TRAIL, ATPlite viability luminescence. inhibition (viability loss, TRAIL sensitization), % at 10 µM. actives 1% (n = 360,000);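 active = compounds causing at least 50% loss of cell viability in the single-dose screen, relative to plate controls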
STAT3 inh-2: confirmation of STAT3 signaling inhibitors; shares compounds with STAT3 inh-1; U3A cells, IL-6 STAT3 luciferase reporter, luminescence; cell line lacks STAT1; inhibition, % at 5.7 µM; actives 45% (n = 1,200); AID 1265;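 active = inhibition above the hit cutoff computed for the primary STAT3 screen, cut at about 44% in these data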;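 also: 0% = IL-6 plus DMSO and 100% = IL-6 plus nifuroxazide control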
NFkB inh 2: inhibits NF-kappaB, counter-screen to STAT3 inhibitors; shares compounds with STAT3 inh-1; inhibition, % at 5.7 µM; actives 36% (n = 1,200); AID 1308; HEK293T NF-kB luciferase reporter, TNF-alpha induced;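 active = inhibition above the mean of solvent-only control wells plus 3 SD, cutoff set per campaign, cut at about 13% in these data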;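 also: 0% = TNF-alpha with DMSO and 100% = TNF-alpha with MG high control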
STAT1 inh 2: counter-screen for STAT3 inhibitors: STAT1 inhibition; shares compounds with STAT3 inh-1; NIH 3T3 STAT1-luciferase reporter, IFN-gamma induced, luminescence; inhibition, % at 5.7 µM; actives 27% (n = 1,200);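 active = inhibition above the mean plus 3 SD of solvent-only control wells, limit set per screening run, cut at about 16% in these data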;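 also: 0% = DMSO with IFN-gamma and 100% = nifuroxazide control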
An asterisk follows results filed as active.

CCC1(C)N([O-])C(C)=C(c2ccccc2)[N+]1=O (stereo not given) was read as STAT1 inh -14, STAT3 inh-1 6, HSP90 refold inh 1, PPC-1+TRAIL kill 0, STAT3 activator 100 and TRAIL sens C8 -12.
For COC1=C(N)C(=O)c2nc(-c3nc(C(=O)O)c(C)c(-c4ccc(OC)c(OC)c4O)c3N)ccc2C1=O the results were STAT1 inh 29, STAT3 inh-1 106*, HSP90 refold inh 3, PPC-1+TRAIL kill 13, STAT3 activator 9, STAT3 inh-2 103*, NFkB inh 2 97* and STAT1 inh 2 85*.
For O=C(CNC(=O)c1ccc(Br)o1)NC1CCCCCC1 the results were TRAIL sens C8 -20.
For COc1ccc(-c2nnc(Nc3nc4c(OC)cccc4s3)o2)c(OC)c1 the results were STAT1 inh -10, STAT3 inh-1 -11, HSP90 refold inh -1, PPC-1+TRAIL kill 13, STAT3 activator 115 and TRAIL sens C8 17.
Screening Cn1c(N=NC(=O)c2ccccc2)c(O)c2ccccc21 returned STAT1 inh -48, STAT3 inh-1 46*, HSP90 refold inh 8, PPC-1+TRAIL kill 44, STAT3 activator 61, TRAIL sens C8 60*, STAT3 inh-2 13, NFkB inh 2 -16 and STAT1 inh 2 -112.
`O=c1[nH]c(Nc2nc3ccccc3o2)nc2c1CCCC2` gave STAT1 inh 11, STAT3 inh-1 69*, HSP90 refold inh 1, PPC-1+TRAIL kill 49, STAT3 activator 47, TRAIL sens C8 55*, STAT3 inh-2 29, NFkB inh 2 -2 and STAT1 inh 2 -13.
For CC(=O)c1ccc(N=Nc2ccc(N(C)C)cc2)cc1 the results were STAT1 inh -19, STAT3 inh-1 52*, HSP90 refold inh 5, PPC-1+TRAIL kill 45, STAT3 activator 56, TRAIL sens C8 78*, STAT3 inh-2 47*, NFkB inh 2 22* and STAT1 inh 2 -69.
`O=C(Nc1ccc(N2CCOCC2)nc1)c1ccc(C(F)(F)F)cc1` gave STAT1 inh -2, STAT3 inh-1 61*, HSP90 refold inh 1, PPC-1+TRAIL kill -2, STAT3 activator 51, TRAIL sens C8 25, STAT3 inh-2 59*, NFkB inh 2 4 and STAT1 inh 2 -2.
COc1cccc(N2CCN(C(=O)CCC(=O)N3CCOc4ccc(C)cc43)CC2)c1 was read as HSP90 refold inh -3 and TRAIL sens C8 -6.
Screening CCOC(=O)N1CCN(C(=O)CC(=O)Nc2ccc3nc4n(c(=O)c3c2)CCCCC4)CC1 returned STAT1 inh 6, STAT3 inh-1 6, HSP90 refold inh -1, PPC-1+TRAIL kill 7, STAT3 activator 101 and TRAIL sens C8 -6.
Screening O=C(/C=C/c1ccc([N+](=O)[O-])cc1)Nc1ncc([N+](=O)[O-])s1 returned STAT1 inh -51, STAT3 inh-1 50*, HSP90 refold inh 0, PPC-1+TRAIL kill 18, STAT3 activator 61, TRAIL sens C8 59*, STAT3 inh-2 -28, NFkB inh 2 -48 and STAT1 inh 2 -185.
Cc1ccc(S(=O)(=O)NCc2ccncc2)c(C)c1C was read as STAT1 inh 29, STAT3 inh-1 81*, HSP90 refold inh -2, STAT3 activator 32, TRAIL sens C8 45, STAT3 inh-2 82*, NFkB inh 2 26* and STAT1 inh 2 14.
For CCOc1ccc(-n2c(-c3ccc(Br)cc3)c[n+]3c2CCCCC3)cc1 the results were STAT1 inh 29, STAT3 inh-1 60*, HSP90 refold inh 1, PPC-1+TRAIL kill 2, STAT3 activator 53, TRAIL sens C8 36, STAT3 inh-2 39, NFkB inh 2 -3 and STAT1 inh 2 23*.
Cc1ccc2nc(C)cc(N/N=C/c3ccccc3O)c2c1 was read as HSP90 refold inh -4 and TRAIL sens C8 4.
Cc1csc(SCC(=O)c2c(N)n(CC(C)C)c(=O)n(C)c2=O)n1 was read as STAT1 inh 16, STAT3 inh-1 49*, HSP90 refold inh 3, PPC-1+TRAIL kill -11, STAT3 activator 62, TRAIL sens C8 14, STAT3 inh-2 49*, NFkB inh 2 -2 and STAT1 inh 2 20*.
Cc1cc(C)c2c(n1)nn1c(N3CCN(Cc4ccccc4)CC3)cc(C)nc21 was read as PPC-1+TRAIL kill -5 and TRAIL sens C8 -8.
For O=C(NC(=S)Nc1ccc(N2CCCCC2)c(Cl)c1)c1ccc2c(c1)OCCO2 the results were STAT1 inh 4, STAT3 inh-1 64*, HSP90 refold inh 2, PPC-1+TRAIL kill 12, STAT3 activator 52, TRAIL sens C8 14, STAT3 inh-2 66*, NFkB inh 2 22* and STAT1 inh 2 4.
For COc1cc(/C=C/c2nc3ccccc3s2)cc(OC)c1O the results were STAT1 inh -15, STAT3 inh-1 19, HSP90 refold inh 5, PPC-1+TRAIL kill 12, STAT3 activator 91 and TRAIL sens C8 -8.
Screening CCOC(=O)Cc1csc(SCC(=O)c2c(N)n(CC(C)C)c(=O)n(C)c2=O)n1 returned STAT1 inh 15, STAT3 inh-1 64*, HSP90 refold inh 0, PPC-1+TRAIL kill 5, STAT3 activator 51, TRAIL sens C8 24, STAT3 inh-2 52*, NFkB inh 2 13 and STAT1 inh 2 15.
`COC(=O)c1sccc1NC(=O)c1ccc(C)cc1` gave HSP90 refold inh -2 and TRAIL sens C8 -6.
Screening CCCCS(=O)(=O)Nc1ccc2ncn(C)c(=O)c2c1 returned STAT1 inh -1, STAT3 inh-1 1, HSP90 refold inh 0, PPC-1+TRAIL kill 12, STAT3 activator 102 and TRAIL sens C8 -14.
Screening CCn1c(SCC(=O)N2CCN(c3ccccc3)CC2)nnc1-c1c[nH]c2ccccc12 returned STAT1 inh 12, STAT3 inh-1 51*, HSP90 refold inh 0, PPC-1+TRAIL kill 16, STAT3 activator 64, TRAIL sens C8 6, STAT3 inh-2 27, NFkB inh 2 -2 and STAT1 inh 2 2.
For CCOC(=O)c1oc2ccc(S(=O)(=O)n3nc(-c4ccccc4)cc3N)cc2c1C the results were STAT1 inh 21, STAT3 inh-1 54*, HSP90 refold inh 3, PPC-1+TRAIL kill -29, STAT3 activator 60, TRAIL sens C8 15, STAT3 inh-2 40, NFkB inh 2 13* and STAT1 inh 2 12.

High-throughput results (PubChem BioAssay)
